Source: publication PMC9043769 (RSC Advances, 2021)
pIC50: −log10 of the molar value. Read-outs that look alike come from different tables or passages of the source.

What was measured:
[1] = system: HT-29 colon adenocarcinoma cells; assay: MTT cytotoxicity assay, 72 h; type: cell-based, human; details: read-out: IC50, after 72 h incubation, HT-29
Procedure, shortened: (§1)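 Cell lines (ATCC) grown in DMEM with […], 10% FCS and antibiotic–antimycotic at 37 °C, 5% CO2. […] IC50 was calculated from means of at least two or three independent experiments in triplicate or quadruplicate.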

[2] = system: MCF-7 (ER+ breast adenocarcinoma) cells; assay: MTT cytotoxicity assay, 72 h; type: cell-based, human; details: for pIC50: read-out: IC50, after 72 h incubation, MCF-7
Procedure, shortened: as §1

[3] = system: MRC-5 normal fetal lung fibroblasts; assay: MTT cytotoxicity assay, 72 h; type: cell-based, human; details: read-out: IC50, after 72 h incubation, MRC-5
[4] = system: PC-3 prostate cancer cells; assay: MTT cytotoxicity assay, 72 h; type: cell-based, human
Procedure, shortened: as §1

[5] = system: HeLa cervical carcinoma cells; assay: MTT cytotoxicity assay, 72 h; type: cell-based, human
Procedure, shortened: as §1

[6] = system: A549 lung adenocarcinoma cells; assay: MTT cytotoxicity assay, 72 h; type: cell-based, human; details: read-out: IC50, after 72 h incubation, A549
Procedure, shortened: as §1

[7] = system: MDA-MB-231 (ER− breast adenocarcinoma) cells; assay: MTT cytotoxicity assay, 72 h; type: cell-based, human; details: read-out: IC50, after 72 h incubation, MDA-MB-231
Procedure, shortened: as §1

[8] = system: BJ human foreskin fibroblasts; assay: alamarBlue; type: cell-based; details: read-out: IC50, after 72 h incubation, BJ, normal fibroblasts
Procedure, shortened: (§2)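 CEM cells grown in RPMI 1640 with 20% FBS; G-361 and BJ cells in DMEM with 10% FBS. All media had 2 mM L-glutamine and 1% penicillin-streptomycin, 37 °C, 5% CO2. Six concentrations of compound, 0.2–50 μM (3× dilution), were applied for 72 h, with a resazurin (alamarBlue) read-out. IC50 came from means of at least two or three independent experiments in triplicate or quadruplicate.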

[9] = system: CEM T-lymphoblastic leukemia cells; assay: alamarBlue; type: cell-based, human; details: read-out: IC50, after 72 h incubation, CEM
Procedure, shortened: as §2

[10] = system: G-361 malignant melanoma cells; assay: alamarBlue; type: cell-based, human; details: read-out: IC50, after 72 h incubation, G-361
Procedure, shortened: as §2

`C[C@]12CCC(=O)C(O)=C1CC[C@@H]1[C@@H]2CC[C@]2(C)C(=O)CC[C@@H]12` [For, formestane] was tested, and the pIC50 ([1]; Homo sapiens, HT-29, 72 h) was under 4.00, the pIC50 ([2]; Homo sapiens, MCF7, 72 h) was under 4.00 and the “Toxicity toward MCF-7 tumor cells (in words)” value ([2]; MTT, 72 h) was “no toxicity”. The pIC50 ([3]; Homo sapiens, MRC5, 72 h) was under 4.00, the pIC50 ([4]; Homo sapiens, read-out: IC50, after 72 h incubation, PC-3) was 4.58 and the pIC50 ([5]; Homo sapiens, HeLa, read-out: IC50, after 72 h incubation, HeLa) was 5.47. For the same compound, the pIC50 ([6]; Homo sapiens, A549, 72 h) was 4.41 and the pIC50 ([7]; Homo sapiens, MDA-MB-231, 72 h) was 4.71.

`N.N.[Cl][Pt][Cl]` [Cis-Pt, cisplatin] was tested, and the pIC50 ([1]; MTT, 72 h) was 5.39, the pIC50 ([2]; MTT, 72 h) was 5.80 and the pIC50 [8] was 5.02. For the same compound, the pIC50 ([3]; MTT, 72 h, normal cells) was 6.70, the pIC50 [9] was 6.10 and the pIC50 ([4]; read-out: IC50, after 72 h incubation, PC-3, MTT) was 5.35. The pIC50 ([5]; read-out: IC50, after 72 h incubation, HeLa, MTT) was 5.68, the pIC50 ([6]; MTT, 72 h) was 5.49 and the pIC50 [10] was 5.35. The pIC50 ([7]; MTT, 72 h) was 5.59.
